{
  "source": "ChEMBL document CHEMBL4342521",
  "about": "(J Med Chem, 2020)",
  "key": {"[1]": {"assay": "Half life in CD1 mouse at 5 mg/kg, iv after 24 hrs by LC-MS/MS analysis", "type": "ADME, organism-based", "details": "in vivo", "summary_of_the_method": "(§1)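 Male CD-1 mice, fasted overnight, 3 per route; compound in PBS with 5% DMSO, iv bolus 5 mg/kg or oral gavage 20 mg/kg. Blood sampled at 5, 15, 30 min and 1–24 h. Plasma protein-precipitated with acetonitrile plus internal standard, quantified by LC-MS/MS (MRM). AUC by linear trapezoidal method; parameters by non-compartmental analysis.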"}, "Histone deacetylase 4": {"target": "Histone deacetylase 4 (Homo sapiens, UniProt P56524)", "sequence (P56524 whole entry)": "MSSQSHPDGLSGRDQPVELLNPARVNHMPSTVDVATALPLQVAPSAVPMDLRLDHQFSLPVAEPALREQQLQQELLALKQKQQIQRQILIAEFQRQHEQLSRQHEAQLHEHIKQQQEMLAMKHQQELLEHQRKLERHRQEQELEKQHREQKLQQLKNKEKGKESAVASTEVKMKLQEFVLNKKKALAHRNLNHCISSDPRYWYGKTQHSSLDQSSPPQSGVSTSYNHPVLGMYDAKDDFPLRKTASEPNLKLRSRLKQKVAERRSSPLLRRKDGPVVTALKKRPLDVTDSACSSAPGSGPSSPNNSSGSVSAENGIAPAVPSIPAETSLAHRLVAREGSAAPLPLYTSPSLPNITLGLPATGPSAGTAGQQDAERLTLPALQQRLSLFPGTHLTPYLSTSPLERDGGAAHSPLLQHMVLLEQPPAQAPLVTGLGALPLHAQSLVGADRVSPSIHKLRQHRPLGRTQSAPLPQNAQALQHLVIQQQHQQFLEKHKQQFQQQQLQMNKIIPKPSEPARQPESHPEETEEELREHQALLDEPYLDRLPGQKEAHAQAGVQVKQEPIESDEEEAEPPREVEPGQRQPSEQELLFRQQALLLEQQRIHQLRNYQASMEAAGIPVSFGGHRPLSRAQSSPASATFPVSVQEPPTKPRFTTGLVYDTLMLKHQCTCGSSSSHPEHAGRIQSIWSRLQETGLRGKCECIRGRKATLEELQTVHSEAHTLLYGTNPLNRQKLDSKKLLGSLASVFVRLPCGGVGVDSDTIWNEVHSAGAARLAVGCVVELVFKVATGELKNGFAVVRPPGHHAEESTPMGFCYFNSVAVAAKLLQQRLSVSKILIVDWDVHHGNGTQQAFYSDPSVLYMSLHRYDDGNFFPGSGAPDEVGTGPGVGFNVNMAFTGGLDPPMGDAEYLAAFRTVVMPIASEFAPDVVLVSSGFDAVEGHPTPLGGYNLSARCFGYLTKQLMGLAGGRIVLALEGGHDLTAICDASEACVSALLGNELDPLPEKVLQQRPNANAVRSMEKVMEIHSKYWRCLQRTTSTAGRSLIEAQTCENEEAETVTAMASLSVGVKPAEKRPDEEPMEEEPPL", "assay": "(§2) Inhibition of recombinant human HDAC4 using Boc-Lys (trifluoroacetyl)-AMC as substrate preincubated for 1 hr followed by substrate addition and measured after 2 hrs by fluorescence based micro plate reader analysis", "summary_of_the_method": "(§3)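 Recombinant enzyme was preincubated with serially varied inhibitor for 1 h at 30 °C. Boc-Lys(trifluoroacetyl)-AMC was then added to a final 50 μM and incubated 2 h at 30 °C. The reaction was stopped with developer containing trypsin and TSA, and fluorescence (ex 360/em 460 nm) was read 30 min later. Inhibition was taken relative to control wells and fitted to a variable-slope log(inhibitor) curve. Values are the mean of at least three experiments.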"}, "Histone deacetylase 9": {"target": "Histone deacetylase 9 (Homo sapiens, UniProt Q9UKV0)", "sequence (Q9UKV0 whole entry, the tested form may be a part)": "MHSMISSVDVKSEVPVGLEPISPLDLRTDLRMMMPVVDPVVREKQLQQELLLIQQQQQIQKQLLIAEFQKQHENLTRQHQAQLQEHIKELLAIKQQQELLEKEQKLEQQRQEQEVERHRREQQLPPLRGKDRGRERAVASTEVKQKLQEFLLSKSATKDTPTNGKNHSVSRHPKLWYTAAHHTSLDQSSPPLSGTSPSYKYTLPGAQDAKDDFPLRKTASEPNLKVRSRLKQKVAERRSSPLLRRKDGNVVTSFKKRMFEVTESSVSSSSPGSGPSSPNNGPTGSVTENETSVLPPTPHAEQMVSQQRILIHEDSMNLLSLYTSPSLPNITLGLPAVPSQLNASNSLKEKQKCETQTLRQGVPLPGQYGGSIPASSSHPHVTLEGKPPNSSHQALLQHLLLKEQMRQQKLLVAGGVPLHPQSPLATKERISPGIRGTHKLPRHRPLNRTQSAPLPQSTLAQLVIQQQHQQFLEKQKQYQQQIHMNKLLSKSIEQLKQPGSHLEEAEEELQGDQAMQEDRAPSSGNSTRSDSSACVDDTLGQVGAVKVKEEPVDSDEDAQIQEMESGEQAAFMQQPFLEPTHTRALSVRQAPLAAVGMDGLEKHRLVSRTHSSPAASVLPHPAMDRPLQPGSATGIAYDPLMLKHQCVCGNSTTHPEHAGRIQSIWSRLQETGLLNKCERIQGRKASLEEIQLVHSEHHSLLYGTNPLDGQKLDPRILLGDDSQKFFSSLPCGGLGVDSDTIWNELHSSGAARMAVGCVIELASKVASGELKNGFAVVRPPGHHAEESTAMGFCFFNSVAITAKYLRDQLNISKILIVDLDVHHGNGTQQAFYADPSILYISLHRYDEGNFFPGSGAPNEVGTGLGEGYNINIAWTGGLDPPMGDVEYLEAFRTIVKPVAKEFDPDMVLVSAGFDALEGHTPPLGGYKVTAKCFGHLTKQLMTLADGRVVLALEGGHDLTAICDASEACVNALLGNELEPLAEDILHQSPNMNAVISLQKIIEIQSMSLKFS", "assay": "as §2, with “C-terminal His-tagged HDAC9 (604 to 1066 residues) expressed in baculovirus infected Sf9 cells” for “HDAC4”", "summary_of_the_method": "as §3"}, "SF-268": {"tested_on": "SF-268", "assay": "Antiproliferative activity against human SF268 cells assessed as reduction in cell viability after 48 hrs by CellTiter-Blue assay", "type": "functional", "details": "SF-268, 48 h, read-out: LC50 (the source's name)", "summary_of_the_method": "(§4)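 Cells grown in RPMI1640 with 10% FBS at 37 °C, 5% CO₂. 5,000–10,000 cells/well were pre-incubated overnight, and a time-zero CellTiter-Blue read was taken. Six 10-fold dilutions (top final 10 μM) were applied for 48 h, followed by 0.125 mg/mL CellTiter-Blue for 2–4 h. Resorufin fluorescence was read at ex 560/em 590 nm. […] Triplicates.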"}, "SNB-19": {"tested_on": "SNB-19", "assay": "Antiproliferative activity against human SNB19 cells assessed as reduction in cell viability after 48 hrs by CellTiter-Blue assay", "type": "functional", "details": "SNB-19, 48 h, read-out: LC50 (the source's name)", "summary_of_the_method": "as §4"}, "M14": {"tested_on": "M14", "assay": "Antiproliferative activity against human M14 cells assessed as reduction in cell viability after 48 hrs by CellTiter-Blue assay", "type": "functional", "details": "M14, 48 h, read-out: LC50 (the source's name)", "summary_of_the_method": "as §4"}, "SK-MEL-5": {"tested_on": "SK-MEL-5", "assay": "Antiproliferative activity against human SK-MEL-5 cells assessed as reduction in cell viability after 48 hrs by CellTiter-Blue assay", "type": "functional", "details": "SK-MEL-5, 48 h, read-out: LC50 (the source's name)", "summary_of_the_method": "as §4"}, "UACC-257": {"tested_on": "UACC-257", "assay": "Antiproliferative activity against human UACC257 cells assessed as reduction in cell viability after 48 hrs by CellTiter-Blue assay", "type": "functional", "details": "UACC-257, 48 h, read-out: LC50 (the source's name)", "summary_of_the_method": "(§5)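 NCI-60 panel lines grown in RPMI1640 with 10% FBS at 37 °C, 5% CO₂. Seeded at 5,000–10,000 cells/well and pre-incubated overnight. Exposed for 48 h to six 10-fold dilutions (top final 10 μM), with a time-zero plate read at dosing. CellTiter-Blue (0.125 mg/mL) for 2–4 h, fluorescence 560/590 nm, triplicate curves.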"}, "IGROV-1": {"tested_on": "IGROV-1", "assay": "Antiproliferative activity against human IGROV1 cells assessed as reduction in cell viability after 48 hrs by CellTiter-Blue assay", "type": "functional", "details": "IGROV-1, 48 h, read-out: LC50 (the source's name)", "summary_of_the_method": "as §4"}, "OVCAR-4": {"tested_on": "OVCAR-4", "assay": "Antiproliferative activity against human OVCAR4 cells assessed as reduction in cell viability after 48 hrs by CellTiter-Blue assay", "type": "functional", "details": "OVCAR-4, 48 h, read-out: LC50 (the source's name)", "summary_of_the_method": "as §4"}, "SK-OV-3": {"tested_on": "SK-OV-3", "assay": "Antiproliferative activity against human SKOV3 cells assessed as reduction in cell viability after 48 hrs by CellTiter-Blue assay", "type": "functional", "details": "SK-OV-3, 48 h, read-out: LC50 (the source's name)", "summary_of_the_method": "as §4"}, "786-0": {"tested_on": "786-0", "assay": "Antiproliferative activity against human 786-0 cells assessed as reduction in cell viability after 48 hrs by CellTiter-Blue assay", "type": "functional", "details": "786-0, 48 h, read-out: LC50 (the source's name)", "summary_of_the_method": "as §4"}, "SN12C": {"tested_on": "SN12C", "assay": "Antiproliferative activity against human SN12C cells assessed as reduction in cell viability after 48 hrs by CellTiter-Blue assay", "type": "functional", "details": "read-out: LC50 (the source's name)", "summary_of_the_method": "as §4"}, "UO-31": {"tested_on": "UO-31", "assay": "Antiproliferative activity against human UO31 cells assessed as reduction in cell viability after 48 hrs by CellTiter-Blue assay", "type": "functional", "details": "UO-31, 48 h, read-out: LC50 (the source's name)", "summary_of_the_method": "as §5"}, "PC-3": {"tested_on": "PC-3", "assay": "Antiproliferative activity against human PC3 cells assessed as reduction in cell viability after 48 hrs by CellTiter-Blue assay", "type": "functional", "details": "PC-3, 48 h, read-out: LC50 (the source's name)", "summary_of_the_method": "as §4"}, "RS4-11 [2]": {"tested_on": "RS4-11", "assay": "Antiproliferative activity agaisnt human RS4:11 cells expressing wild type p53/FLT3 assessed as cell death at 10 uM after 48 hrs by CellTiter-blue assay", "type": "functional, cell-based"}, "MV4-11 [3]": {"tested_on": "MV4-11", "assay": "Down regulation of STAT5 in human MV4-11 cells harboring wild type p53/FLT3-ITD mutant at 50 to 200 nM after 24 hrs by Western blot analysis", "type": "functional, cell-based", "summary_of_the_method": "(§6)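 Cells (1,500,000 per well) grown 12 h, then drug-treated as specified. Lysed in RIPA buffer, sonicated, centrifuged, protein normalized by BCA. Run on 4–12% Bis-Tris gels in MES, transferred, probed overnight at 4 °C with primary antibodies at 1/1000. Actin served as reference for LC3-II quantitation.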"}, "MV4-11 [4]": {"tested_on": "MV4-11", "assay": "Inhibition of ERK phosphorylation in human MV4-11 cells harboring wild type p53/FLT3-ITD mutant at 50 to 200 nM after 24 hrs by Western blot analysis", "type": "cell-based", "summary_of_the_method": "as §6"}, "MV4-11 [5]": {"tested_on": "MV4-11", "assay": "Induction of apoptosis in human MV4-11 cells harboring wild type p53/FLT3-ITD mutant assessed as c-FLIP degradation at 50 to 200 nM after 24 hrs by Western blot analysis", "type": "functional, cell-based", "summary_of_the_method": "as §6"}, "HL-60 [6]": {"tested_on": "HL-60", "assay": "Effect on XIAP protein degradation in p53 null human HL60 cells harboring wild type FLT3 at 50 to 200 nM after 24 hrs by Western blot analysis", "type": "functional, cell-based", "summary_of_the_method": "as §6"}, "HL-60 [7]": {"tested_on": "HL-60", "assay": "Effect on c-Flip protein degradation in p53 null human HL60 cells harboring wild type FLT3 at 50 to 200 nM after 24 hrs by Western blot analysis", "type": "functional, cell-based", "summary_of_the_method": "as §6"}, "RS4-11 [8]": {"tested_on": "RS4-11", "assay": "Down regulation of STAT5 expression in human RS4:11 cells harboring wild type p53/FLT3 assessed as cleavage of pro-caspase 3 at 50 to 200 nM after 24 hrs by Western blot analysis", "type": "functional, cell-based", "summary_of_the_method": "as §6"}, "MV4-11 [9]": {"tested_on": "MV4-11", "assay": "Induction of pro caspase 3 cleavage in human MV4-11 cells at 200 nM after 24 hrs in presence of 5 nM bortezomib by Western blot analysis", "type": "functional, cell-based", "summary_of_the_method": "as §6"}, "MV4-11 [10]": {"tested_on": "MV4-11", "assay": "Induction of apoptosis in human MV4-11 cells assessed as cleavage of pro caspase 3 at 200 nM after 24 hrs in presence of 50 uM z-VAD by Western blot analysis", "type": "functional, cell-based", "summary_of_the_method": "as §6"}, "[11]": {"assay": "AUC (0 to infinity) in CD1 mouse at 20 mg/kg, po via gavage after 24 hrs by LC-MS/MS analysis", "type": "ADME, organism-based", "parameters": "dose 20 mg/kg, time infinity, route oral", "details": "in vivo", "summary_of_the_method": "as §1"}},
  "note": "The source made the active and inactive calls. The calls are words filed in the database; no cut-off is given here.",
  "data": [
    {"compound": "CCCNNC(=O)/C=C/c1ccc(CNCCc2c(C)[nH]c3ccccc23)cc1.O=C(O)C(F)(F)F", "values": [
      {"measurement": "t1/2", "setting": "[1]", "value": 15.2, "unit": "h"},
      {"measurement": "IC50", "setting": "Histone deacetylase 4", "value": "> 10", "unit": "µM"},
      {"measurement": "IC50", "setting": "Histone deacetylase 9", "value": "> 10", "unit": "µM"},
      {"measurement": "CC50", "setting": "SF-268", "value": "> 10", "unit": "µM"},
      {"measurement": "CC50", "setting": "SNB-19", "value": "> 10", "unit": "µM"},
      {"measurement": "CC50", "setting": "M14", "value": "> 10", "unit": "µM"},
      {"measurement": "CC50", "setting": "SK-MEL-5", "value": "> 10", "unit": "µM"},
      {"measurement": "CC50", "setting": "UACC-257", "value": "> 10", "unit": "µM"},
      {"measurement": "CC50", "setting": "IGROV-1", "value": "> 10", "unit": "µM"},
      {"measurement": "CC50", "setting": "OVCAR-4", "value": "> 10", "unit": "µM"},
      {"measurement": "CC50", "setting": "SK-OV-3", "value": "> 10", "unit": "µM"},
      {"measurement": "CC50", "setting": "786-0", "value": "> 10", "unit": "µM"},
      {"measurement": "CC50", "setting": "SN12C", "value": "> 10", "unit": "µM"},
      {"measurement": "CC50", "setting": "UO-31", "value": "> 10", "unit": "µM"},
      {"measurement": "CC50", "setting": "PC-3", "value": "> 10", "unit": "µM"},
      {"measurement": "Activity", "setting": "RS4-11 [2]", "value": "Active"},
      {"measurement": "Activity", "setting": "MV4-11 [3]", "value": "Active"},
      {"measurement": "inhibition", "setting": "MV4-11 [4]", "value": "Active"},
      {"measurement": "Activity", "setting": "MV4-11 [5]", "value": "Active"},
      {"measurement": "Activity", "setting": "HL-60 [6]", "value": "Active"},
      {"measurement": "Activity", "setting": "HL-60 [7]", "value": "Active"},
      {"measurement": "Activity", "setting": "RS4-11 [8]", "value": "inactive"},
      {"measurement": "Activity", "setting": "MV4-11 [9]", "value": "Active"},
      {"measurement": "Activity", "setting": "MV4-11 [10]", "value": "inactive"},
      {"measurement": "AUC", "setting": "[11]", "value": 265, "unit": "ng·h/mL"}
    ]}
  ]
}
